ChEMBL document CHEMBL1142362, “Synthesis and biological activity of simplified denoviose-coumarins related to novobiocin as potent inhibitors of heat-shock protein 90 (hsp90)” (Bioorg Med Chem Lett, 2008)
Active and inactive are the calls of the source. The rule behind the calls is not given here.

Experiments:
MCF7 [1] = assay: Inhibition of HSP90 in human MCF7 cells assessed as decrease in ERalpha level at 100 uM after 16 hrs by Western blot analysis; format: cell-based
Procedure, shortened: (§1)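 Treated MCF-7 cell lysates were immunoblotted using the primary antibodies ERα (HC20) and Raf-1 (C12), with detection by a peroxidase-labelled secondary antibody. The control lysate came from DMSO-exposed cells. A nonspecific band served as the loading control.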

MCF7 [2] = assay: Inhibition of HSP90 in human MCF7 cells assessed as decrease in Raf-1 level at 100 uM after 16 hrs by Western blot analysis; format: cell-based; procedure, shortened: as §1
MELN [3] = assay: Effect on estradiol-induced transcription in human MELN cells assessed as inhibition of luciferase activity at 200 uM after 18 hrs relative to control; format: functional, cell-based
Procedure, shortened: (§2)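 MELN breast cancer cells were treated for 18 h with the compounds, with or without 0.1 nM estradiol. Luciferase activity was measured and expressed as fold induction relative to untreated control cells.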

MCF7 [4] = assay: Reversal of inhibition of HSP90 in human MCF7 cells assessed as decrease in ERalpha level at 100 uM after 16 hrs in presence of MG132 by Western blot analysis; format: cell-based
MELN [5] = assay: Effect on estradiol-induced transcription in human MELN cells assessed as increase in luciferase activity at 200 uM after 18 hrs relative to control; format: functional, cell-based; procedure, shortened: as §2
MCF7 [6] = assay: Antiproliferative activity against human MCF7 cells after 72 hrs by MTT assay; format: functional, cell-based; conditions: MCF7, 72 h
Procedure, shortened: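 MCF-7 cells were seeded at 5000 cells/well and, after 24 h, exposed to serial dilutions for 72 h. Survival was read by MTT. IC50 is the concentration giving 50% growth inhibition versus vehicle-treated cells. Values are the means of three experiments run in sextuplicate, with standard deviation.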

MCF7 [7] = assay: Inhibition of HSP90 in human MCF7 cells assessed as decrease in progesterone receptor A level; format: cell-based
Procedure, shortened: (§3)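 MCF-7 cells were exposed to increasing concentrations, and lysates were immunoblotted for PRA and PRB with a PR (Ab-8) primary antibody and a peroxidase-labelled secondary antibody. The control was a DMSO-exposed lysate. A nonspecific band served as the constant loading reference.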

MCF7 [8] = assay: Inhibition of HSP90 in human MCF7 cells assessed as decrease in progesterone receptor B level; format: cell-based; procedure, shortened: as §3

| Structure (SMILES) | Activity (MCF7 [1]) | Activity (MCF7 [2]) | Activity (MELN [3]) | Activity (MCF7 [4]) | Activity (MELN [5]) | IC50 (MCF7 [6]) | Activity (MCF7 [7]) | Activity (MCF7 [8]) |
| --- | --- | --- | --- | --- | --- | --- | --- | --- |
| COc1ccc(-c2c(NC(=O)c3ccc(OC)cc3OC)c(=O)oc3ccccc23)cc1 | inactive | inactive |  |  |  |  |  |  |
| COc1ccccc1CC(=O)Nc1c(OS(=O)(=O)c2ccc(C)cc2)c2ccccc2oc1=O |  |  | Active |  |  |  |  |  |
| COc1ccc2cc(C(=O)Nc3c(O)c4ccccc4oc3=O)c(=O)oc2c1 | Active | Active |  | Active |  |  |  |  |
| COc1ccccc1CC(=O)Nc1c(O)c2ccccc2oc1=O | Active | Active |  | Active |  |  |  |  |
| COc1ccc(-c2c(NC(=O)c3cc(OC)c(OC)c(OC)c3)c(=O)oc3ccccc23)cc1 | inactive | inactive |  |  |  |  |  |  |
| CCCCCCCCCCCCC(=O)Nc1c(-c2ccc(Cl)cc2)c2ccccc2oc1=O | inactive | inactive |  |  |  |  |  |  |
| CC1(C)C=Cc2cc(C(=O)Nc3c(O)c4ccccc4oc3=O)ccc2O1 | inactive | inactive |  |  | Active |  |  |  |
| COc1cc(C(=O)Nc2c(OS(=O)(=O)c3ccc(C)cc3)c3ccccc3oc2=O)cc(OC)c1OC | Active | inactive | Active | Active |  | 40 µM |  |  |
| Cc1ccc(S(=O)(=O)Oc2c(NC(=O)c3ccc4c(c3)C=CC(C)(C)O4)c(=O)oc3ccccc23)cc1 | Active | Active | Active | Active |  | 35 µM | Active | Active |
| CCCC(=O)Nc1c(OS(=O)(=O)c2ccc(C)cc2)c2ccccc2oc1=O | Active | Active | Active | Active |  | 75 µM |  |  |
| CCCCCCCCCCCCC(=O)Nc1c(OS(=O)(=O)c2ccc(C)cc2)c2ccccc2oc1=O | Active | Active | Active | Active |  | 50 µM |  |  |
| CCCCCCCCCCCCC(=O)Nc1c(-c2cc(OC)c(OC)c(OC)c2)c2ccccc2oc1=O | inactive | inactive |  |  |  |  |  |  |
| CCCCCCCCCCCCC(=O)Nc1c(-c2ccc(OC)cc2)c2ccccc2oc1=O | Active | Active |  | Active |  |  |  |  |
| COc1cccc(OC)c1C(=O)Nc1c(O)c2ccccc2oc1=O | Active | Active |  | Active |  |  |  |  |
| CCCC(=O)Nc1c(O)c2ccccc2oc1=O | inactive | inactive | Active |  |  |  |  |  |
| CCCC(=O)Nc1c(-c2cc(OC)c(OC)c(OC)c2)c2ccccc2oc1=O | inactive | inactive |  |  |  |  |  |  |
| Cc1ccc(S(=O)(=O)Oc2c(NC(=O)C3=Cc4ccccc4OC3)c(=O)oc3ccccc23)cc1 | Active | Active | Active | Active |  | 70 µM |  |  |
| CC1(C)CCc2cc(C(=O)Nc3c(O)c4ccccc4oc3=O)ccc2O1 | Active | Active |  | Active |  |  |  |  |
| CC(=O)Nc1c(O)c2ccccc2oc1=O | Active | Active |  | Active |  |  |  |  |
